Laboratory results as given in ChEMBL document CHEMBL1123167, “Synthesis and evaluation of phenyl- and benzoylpiperazines as potential serotonergic agents” (J Med Chem, 1986).
Active and inactive are the calls of the source. The calls are words filed in the database; no cut-off is given here.

Assays:
[1] = Displacement of […] from 5-hydroxytryptamine 1 receptor of rat cortex
[2] = target: Serotonin 2 (5-HT2) receptor (Rattus norvegicus, UniProt P30994+P08909+P14842); test: Displacement of [3H]ketanserin from 5-hydroxytryptamine 2 receptor of rat cortex
Method in brief: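 Rat tissue homogenate (4 mg wet weight per assay) in 50 mM Tris, 5 mM MgCl2, 0.5 mM EDTA, pH 7.4 at 37 °C, competed against 0.4 nM [3H]ketanserin. Bound ligand was collected on glass fiber filters and counted by liquid scintillation. Assays were run in triplicate. IC50 came from a 23-point curve by nonlinear least-squares fitting, and Ki = IC50/(1 + [D]/KD).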

Rattus norvegicus [3] = test: Stimulus generalization in DOM-trained rats at dosage 12 mg/kg. Number of animals responding/number of animals are 4/4; format: functional
Rattus norvegicus [4] = test: Stimulus generalization in DOM-trained rats at dosage 13.5 mg/kg. Number of animals responding/number of animals are 3/4; format: functional
Rattus norvegicus [5] = test: Stimulus generalization in DOM-trained rats at dosage 14.0 mg/kg. Number of animals responding/number of animals are 1/5; D=Disruption of behavior; format: functional, organism-based; design: dose 14 mg/kg
Rattus norvegicus [6] = test: Stimulus generalization in DOM-trained rats at dosage 15 mg/kg. Number of animals responding/number of animals are 1/4; D=Disruption of behavior; format: functional, organism-based; design: dose 15 mg/kg
Rattus norvegicus [7] = test: Stimulus generalization in DOM-trained rats at dosage 18 mg/kg. Number of animals responding/number of animals are 0/4; D=Disruption of behavior; format: functional, organism-based; design: dose 18 mg/kg
Rattus norvegicus [8] = test: Stimulus generalization in TFMPP-trained rats at dosage 1.2 mg/kg. Number of animals responding/number of animals are 4/4; format: functional
Rattus norvegicus [9] = test: Stimulus generalization in TFMPP-trained rats at dosage 10 mg/kg. Number of animals responding/number of animals are 3/3; format: functional
Rattus norvegicus [10] = test: Stimulus generalization in TFMPP-trained rats at dosage 15 mg/kg. Number of animals responding/number of animals are 3/3; format: functional
Rattus norvegicus [11] = test: Stimulus generalization in TFMPP-trained rats at dosage 3.0 mg/kg. Number of animals responding/number of animals are 4/4; format: functional
Rattus norvegicus [12] = test: Stimulus generalization in TFMPP-trained rats at dosage 6.0 mg/kg. Number of animals responding/number of animals are 4/4; format: functional
Rattus norvegicus [13] = test: Stimulus generalization in DOM-trained rats at dosage 6.0 mg/kg. Number of animals responding/number of animals are 5/5; format: functional
Rattus norvegicus [14] = test: Compound was evaluated for ED50 in DOM-trained rats at dosage 9.0 mg/kg. Number of animals responding/number of animals are 3/3; format: functional
Rattus norvegicus [15] = test: Stimulus generalization in DOM-trained rats at dosage 1.0 mg/kg. Number of animals responding/number of animals are 3/3; format: functional
Rattus norvegicus [16] = test: Stimulus generalization in DOM-trained rats at dosage 3.0 mg/kg. Number of animals responding/number of animals are 3/3; format: functional
Rattus norvegicus [17] = test: Stimulus generalization in DOM-trained rats at dosage 5.0 mg/kg. Number of animals responding/number of animals are 3/3; format: functional
Rattus norvegicus [18] = test: Stimulus generalization in DOM-trained rats at dosage 8.0 mg/kg. Number of animals responding/number of animals are 3/3; format: functional
Rattus norvegicus [19] = test: Stimulus generalization in DOM-trained rats at dosage 9.0 mg/kg. Number of animals responding/number of animals are 3/3; format: functional
Rattus norvegicus [20] = test: Stimulus generalization in TFMPP-trained rats at dosage 10 mg/kg. Number of animals responding/number of animals are 5/5; format: functional
Rattus norvegicus [21] = test: Stimulus generalization in TFMPP-trained rats at dosage 2.0 mg/kg. Number of animals responding/number of animals are 4/4; format: functional
Rattus norvegicus [22] = test: Stimulus generalization in TFMPP-trained rats at dosage 5.0 mg/kg. Number of animals responding/number of animals are 4/4; format: functional
Rattus norvegicus [23] = test: Stimulus generalization in TFMPP-trained rats at dosage 0.3 mg/kg. Number of animals responding/number of animals are 3/3; format: functional
Rattus norvegicus [24] = test: Stimulus generalization in DOM-trained rats at dosage 0.1 mg/kg. Number of animals responding/number of animals are 3/3; format: functional
Rattus norvegicus [25] = test: Stimulus generalization in DOM-trained rats at dosage 0.5 mg/kg. Number of animals responding/number of animals are 2/3; format: functional
Rattus norvegicus [26] = test: Stimulus generalization in TFMPP-trained rats at dosage 1.0 mg/kg. Number of animals responding/number of animals are 5/5; format: functional
Rattus norvegicus [27] = test: Stimulus generalization in TFMPP-trained rats at dosage 1.2 mg/kg. Number of animals responding/number of animals are 5/5; format: functional
Rattus norvegicus [28] = test: Stimulus generalization in TFMPP-trained rats at dosage 0.1 mg/kg. Number of animals responding/number of animals are 4/5; format: functional
Rattus norvegicus [29] = test: Stimulus generalization in TFMPP-trained rats at dosage 0.4 mg/kg. Number of animals responding/number of animals are 3/4; format: functional
Rattus norvegicus [30] = test: Stimulus generalization in TFMPP-trained rats at dosage 0.05 mg/kg. Number of animals responding/number of animals are 4/4; format: functional
Rattus norvegicus [31] = test: Stimulus generalization in DOM-trained rats at dosage 1.0 mg/kg. Number of animals responding/number of animals are 0/3; D=Disruption of behavior; format: functional, organism-based; design: dose 1 mg/kg
Rattus norvegicus [32] = test: Compound was evaluated for Effective Dose DOM-trained rats at dosage 12.0 mg/kg. Number of animals responding/number of animals are 5/5; format: functional
Rattus norvegicus [33] = test: Stimulus generalization in DOM-trained rats at dosage 12.0 mg/kg. Number of animals responding/number of animals are 5/5; format: functional
Rattus norvegicus [34] = test: Stimulus generalization in DOM-trained rats at dosage 4.0 mg/kg. Number of animals responding/number of animals are 5/5; format: functional
Rattus norvegicus [35] = test: Stimulus generalization in DOM-trained rats at dosage 6.0 mg/kg. Number of animals responding/number of animals are 4/4; format: functional
Rattus norvegicus [36] = test: Stimulus generalization in TFMPP-trained rats at dosage 1.5 mg/kg. Number of animals responding/number of animals are 3/3; format: functional
Rattus norvegicus [37] = test: Stimulus generalization in TFMPP-trained rats at dosage 12.0 mg/kg. Number of animals responding/number of animals are 2/3; format: functional
Rattus norvegicus [38] = test: Stimulus generalization in TFMPP-trained rats at dosage 12.5 mg/kg. Number of animals responding/number of animals are 0/3; Disruption of Behavior; format: functional, organism-based; design: dose 12.5 mg/kg
Rattus norvegicus [39] = test: Stimulus generalization in TFMPP-trained rats at dosage 5.0 mg/kg. Number of animals responding/number of animals are 3/3; format: functional
Rattus norvegicus [40] = test: Stimulus generalization in TFMPP-trained rats at dosage 8.0 mg/kg. Number of animals responding/number of animals are 3/3; format: functional
Rattus norvegicus [41] = test: Stimulus generalization in DOM-trained rats at dosage 8.0 mg/kg. Number of animals responding/number of animals are 5/5; format: functional
Rattus norvegicus [42] = test: Compound was evaluated for ED50 in TFMPP-trained rats at dosage 0.50 mg/kg. Number of animals responding/number of animals are 4/4; format: functional
Rattus norvegicus [43] = test: Stimulus generalization in TFMPP-trained rats at dosage 0.50 mg/kg. Number of animals responding/number of animals are 5/5; format: functional; conditions: dose 0.5 mg/kg
Rattus norvegicus [44] = test: Stimulus generalization in TFMPP-trained rats at dosage 0.20 mg/kg. Number of animals responding/number of animals are 4/4; format: functional; conditions: dose 0.2 mg/kg
Rattus norvegicus [45] = test: Stimulus generalization in TFMPP-trained rats at dosage 0.30 mg/kg. Number of animals responding/number of animals are 4/4; format: functional; conditions: dose 0.3 mg/kg
Rattus norvegicus [46] = test: Stimulus generalization in TFMPP-trained rats at dosage 0.35 mg/kg. Number of animals responding/number of animals are 4/4; format: functional
Rattus norvegicus [47] = test: Stimulus generalization in TFMPP-trained rats at dosage 0.15 mg/kg. Number of animals responding/number of animals are 3/3; format: functional
Rattus norvegicus [48] = test: Stimulus generalization in TFMPP-trained rats at dosage 0.1 mg/kg. Number of animals responding/number of animals are 4/4; format: functional

COc1ccc(OC)c(N2CCNCC2)c1
Ki [1]: 1.03 µM | Ki [2]: 8.43 µM | Response (Rattus norvegicus [3]): 28% | Response (Rattus norvegicus [4]): 22% | Response (Rattus norvegicus [5]): inactive | Response (Rattus norvegicus [6]): inactive | Response (Rattus norvegicus [7]): inactive | Response (Rattus norvegicus [8]): 14% | Response (Rattus norvegicus [9]): 19% | Response (Rattus norvegicus [10]): 14% | Response (Rattus norvegicus [11]): 6% | Response (Rattus norvegicus [12]): 14% | Response (Rattus norvegicus [13]): 10%

COc1ccc(OC)c(C(=O)N2CCNCC2)c1
Ki [1]: > 100 µM | Ki [2]: > 100 µM

O=C(c1cccc(Cl)c1)N1CCNCC1
Ki [1]: 17.1 µM | Ki [2]: 55.6 µM

COc1cc(N2CCNCC2)c(OC)cc1Br
Ki [1]: 0.82 µM | Ki [2]: 2.43 µM | ED50 (Rattus norvegicus [14]): 4.08 mg/kg | Response (Rattus norvegicus [15]): 19% | Response (Rattus norvegicus [16]): 31% | Response (Rattus norvegicus [17]): 46% | Response (Rattus norvegicus [18]): 72% | Response (Rattus norvegicus [19]): 81%

Oc1ccccc1N1CCNCC1
Ki [1]: 0.15 µM | Ki [2]: 17.2 µM | Response (Rattus norvegicus [20]): 24% | Response (Rattus norvegicus [21]): 12% | Response (Rattus norvegicus [22]): 22% | Response (Rattus norvegicus [23]): 17%

COc1ccccc1N1CCNCC1
Ki [1]: 0.035 µM | Ki [2]: 3.5 µM | Response (Rattus norvegicus [24]): 12% | Response (Rattus norvegicus [25]): 20% | Response (Rattus norvegicus [26]): 81% | Response (Rattus norvegicus [27]): 94% | Response (Rattus norvegicus [28]): 33% | Response (Rattus norvegicus [29]): 63% | Response (Rattus norvegicus [30]): 23% | Response (Rattus norvegicus [31]): inactive

COc1cc(N2CCNCC2)c(OC)cc1C
Ki [1]: 0.68 µM | Ki [2]: 4.71 µM | ED50 (Rattus norvegicus [32]): 6.23 mg/kg | Response (Rattus norvegicus [33]): 83% | Response (Rattus norvegicus [34]): 21% | Response (Rattus norvegicus [35]): 53% | Response (Rattus norvegicus [36]): 11% | Response (Rattus norvegicus [37]): 30% | Response (Rattus norvegicus [38]): Disrupted behaviour | Response (Rattus norvegicus [39]): 11% | Response (Rattus norvegicus [40]): 7% | Response (Rattus norvegicus [41]): 68%

Cc1cccc(C(=O)N2CCNCC2)c1
Ki [1]: 20.7 µM | Ki [2]: 49 µM

COc1ccc(N)c(C(=O)CCN)c1
Ki [1]: 0.345 µM | Ki [2]: 8.48 µM

FC(F)(F)c1cccc(N2CCNCC2)c1
Ki [1]: 0.02 µM | Ki [2]: 0.16 µM | ED50 (Rattus norvegicus [42]): 0.17 mg/kg | Response (Rattus norvegicus [43]): 93% | Response (Rattus norvegicus [44]): 51% | Response (Rattus norvegicus [45]): 70% | Response (Rattus norvegicus [46]): 90% | Response (Rattus norvegicus [30]): 25% | Response (Rattus norvegicus [47]): 42% | Response (Rattus norvegicus [48]): 8%
